Test results: ChEMBL document CHEMBL3232885, “Synthesis, characterization and pharmacological screening of some novel 5-imidazopyrazole incorporated polyhydroquinoline derivatives” (Eur J Med Chem, 2014)
≈ marks a conversion by molar mass, not a printed value.

Columns and labels:
[1] = test system: Mycobacterium tuberculosis; experiment: Antitubercular activity against Mycobacterium tuberculosis H37Rv assessed as inhibition of colony formation at 250 ug/mL after 2 to 4 weeks by Lowensteine-Jensen method relative to control; format: functional
Aspergillus fumigatus = experiment: Antifungal activity against Aspergillus fumigatus MTCC 3008 assessed as growth inhibition after 24 to 48 hrs by broth microdilution method; format: functional
Method in brief: (§1)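 Fungal nutrition used Sabouraud Dextrose broth with inoculum at 10⁸ CFU mL⁻¹ by turbidity. Serial compound dilutions were made in 2% DMSO in water. Growth was noted on subculture after 24 and 48 h. MIC was taken as the highest dilution preventing visible turbidity after spot subculture.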

Streptococcus pneumoniae = experiment: Antibacterial activity against Streptococcus pneumoniae MTCC 1936 assessed as growth inhibition after 24 to 48 hrs by broth microdilution method; format: functional
Method in brief: (§2)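 Bacteria were grown in Mueller-Hinton broth with inoculum adjusted to 10⁸ CFU mL⁻¹ by turbidity. Compounds were serially diluted in 2% aqueous DMSO and incubated at 37 °C overnight. Growth was checked by subculture at 24 and 48 h. MIC was taken as the highest dilution with no turbidity after spot subculture.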

Candida albicans = experiment: Antifungal activity against Candida albicans MTCC 227 assessed as growth inhibition after 24 to 48 hrs by broth microdilution method; format: functional; method in brief: as §1
Clostridium tetani = experiment: Antibacterial activity against Clostridium tetani MTCC 449 assessed as growth inhibition after 24 to 48 hrs by broth microdilution method; format: functional
Escherichia coli = experiment: Antibacterial activity against Escherichia coli MTCC 443 assessed as growth inhibition after 24 to 48 hrs by broth microdilution method; format: functional; method in brief: as §2
[2] = test system: Mycobacterium tuberculosis; experiment: Antitubercular activity against Mycobacterium tuberculosis H37Rv assessed as inhibition of colony formation at 100 ug/mL after 2 to 4 weeks by Lowensteine-Jensen method relative to control; format: functional
Salmonella typhi = experiment: Antibacterial activity against Salmonella typhi MTCC 98 assessed as growth inhibition after 24 to 48 hrs by broth microdilution method; format: functional, Salmonella enterica subsp. enterica serovar Typhi; settings: Salmonella enterica
Vibrio cholerae = experiment: Antibacterial activity against Vibrio cholerae MTCC 3906 assessed as growth inhibition after 24 to 48 hrs by broth microdilution method; format: functional
Plasmodium falciparum = experiment: Antimalarial activity against chloroquine/quinine sensitive Plasmodium falciparum assessed as parasite growth inhibition after 48 hrs; format: functional, organism-based
Bacillus subtilis = experiment: Antibacterial activity against Bacillus subtilis MTCC 441 assessed as growth inhibition after 24 to 48 hrs by broth microdilution method; format: functional; method in brief: as §2

| SMILES | inhibition at 250 µg/mL [1] | MIC (Aspergillus fumigatus) | MIC (Streptococcus pneumoniae) | MIC (Candida albicans) | MIC (Clostridium tetani) | MIC (Escherichia coli) | inhibition at 100 µg/mL [2] | MIC (Salmonella typhi) | MIC (Vibrio cholerae) | IC50 (Plasmodium falciparum) | MIC (Bacillus subtilis) |
| --- | --- | --- | --- | --- | --- | --- | --- | --- | --- | --- | --- |
| Cc1ccc(N2C(N)=C(C#N)C(c3c(C)nn(-c4ccccc4)c3-n3ccnc3)C3=C2CC(C)(C)CC3=O)cc1 (stereo unspecified) | 90% | 1000 µg/mL (≈ 1890 µM) | 125 µg/mL (≈ 236 µM) | 1000 µg/mL (≈ 1890 µM) | 100 µg/mL (≈ 189 µM) | 200 µg/mL (≈ 378 µM) | 80% | 62.5 µg/mL (≈ 118 µM) | 250 µg/mL (≈ 472 µM) | 1.07 µg/mL (≈ 2.03 µM) | 100 µg/mL (≈ 189 µM) |
| CCOC(=O)C1=C(N)N(c2ccc(Cl)cc2)C2=C(C(=O)CC(C)(C)C2)C1c1c(C)nn(-c2ccccc2)c1-n1ccnc1 (stereo unspecified) | 63% | 500 µg/mL (≈ 837 µM) | 125 µg/mL (≈ 209 µM) | > 1000 µg/mL | 125 µg/mL (≈ 209 µM) | 100 µg/mL (≈ 167 µM) | 58% | 100 µg/mL (≈ 167 µM) | 200 µg/mL (≈ 335 µM) | 0.057 µg/mL (≈ 0.0955 µM) | 100 µg/mL (≈ 167 µM) |
| CC1(C)S[C@@H]2[C@H](NC(=O)[C@H](N)c3ccccc3)C(=O)N2[C@H]1C(=O)O [AMPICILLIN] |  |  | 100 µg/mL (≈ 286 µM) |  | 100 µg/mL (≈ 286 µM) | 10 µg/mL (≈ 28.6 µM) |  | 10 µg/mL (≈ 28.6 µM) | 50 µg/mL (≈ 143 µM) |  | 100 µg/mL (≈ 286 µM) |
| Cc1nn(-c2ccccc2)c(-n2ccnc2)c1C1C(C(N)=O)=C(N)N(c2ccc(Cl)cc2)C2=C1C(=O)CC(C)(C)C2 (stereo unspecified) | 75% | 1000 µg/mL (≈ 1760 µM) | 200 µg/mL (≈ 352 µM) | 250 µg/mL (≈ 440 µM) | 200 µg/mL (≈ 352 µM) | 250 µg/mL (≈ 440 µM) | 66% | 250 µg/mL (≈ 440 µM) | 500 µg/mL (≈ 880 µM) | 0.059 µg/mL (≈ 0.104 µM) | 200 µg/mL (≈ 352 µM) |
| COc1ccc(N2C(N)=C(C#N)C(c3c(C)nn(-c4ccccc4)c3-n3ccnc3)C3=C2CC(C)(C)CC3=O)cc1 (stereo unspecified) | 91% | 500 µg/mL (≈ 916 µM) | 100 µg/mL (≈ 183 µM) | 1000 µg/mL (≈ 1830 µM) | 100 µg/mL (≈ 183 µM) | 200 µg/mL (≈ 367 µM) | 88% | 100 µg/mL (≈ 183 µM) | 250 µg/mL (≈ 458 µM) | 0.086 µg/mL (≈ 0.158 µM) | 125 µg/mL (≈ 229 µM) |
| Cc1ccc(N2C(N)=C(C(N)=O)C(c3c(C)nn(-c4ccccc4)c3-n3ccnc3)C3=C2CC(C)(C)CC3=O)cc1 (stereo unspecified) | 35% | 250 µg/mL (≈ 456 µM) | 250 µg/mL (≈ 456 µM) | > 1000 µg/mL | 200 µg/mL (≈ 365 µM) | 200 µg/mL (≈ 365 µM) | 30% | 200 µg/mL (≈ 365 µM) | 250 µg/mL (≈ 456 µM) | 1.02 µg/mL (≈ 1.87 µM) | 250 µg/mL (≈ 456 µM) |
| Cc1nn(-c2ccccc2)c(-n2ccnc2)c1C1C(C#N)=C(N)N(c2ccccc2)C2=C1C(=O)CC(C)(C)C2 (stereo unspecified) | 33% | 500 µg/mL (≈ 970 µM) | 500 µg/mL (≈ 970 µM) | 1000 µg/mL (≈ 1940 µM) | 500 µg/mL (≈ 970 µM) | 100 µg/mL (≈ 194 µM) | 28% | 125 µg/mL (≈ 242 µM) | 100 µg/mL (≈ 194 µM) | 1.08 µg/mL (≈ 2.1 µM) | 250 µg/mL (≈ 485 µM) |
| C=C[C@H]1CN2CC[C@H]1C[C@H]2[C@H](O)c1ccnc2ccc(OC)cc12 [QUININE] |  |  |  |  |  |  |  |  |  | 0.268 µg/mL (≈ 0.826 µM) |  |
| Cc1nn(-c2ccccc2)c(-n2ccnc2)c1C1C(C(N)=O)=C(N)N(c2ccc(O)cc2)C2=C1C(=O)CCC2 (stereo unspecified) | 67% | 1000 µg/mL (≈ 1920 µM) | 250 µg/mL (≈ 479 µM) | 1000 µg/mL (≈ 1920 µM) | 200 µg/mL (≈ 383 µM) | 200 µg/mL (≈ 383 µM) | 60% | 100 µg/mL (≈ 192 µM) | 500 µg/mL (≈ 959 µM) | 0.033 µg/mL (≈ 0.0633 µM) | 200 µg/mL (≈ 383 µM) |
| CCOC(=O)C1=C(N)N(c2ccccc2)C2=C(C(=O)CC(C)(C)C2)C1c1c(C)nn(-c2ccccc2)c1-n1ccnc1 (stereo unspecified) | 45% | 500 µg/mL (≈ 889 µM) | 500 µg/mL (≈ 889 µM) | 250 µg/mL (≈ 444 µM) | 200 µg/mL (≈ 355 µM) | 250 µg/mL (≈ 444 µM) | 37% | 200 µg/mL (≈ 355 µM) | 125 µg/mL (≈ 222 µM) | 1.47 µg/mL (≈ 2.61 µM) | 250 µg/mL (≈ 444 µM) |
| CCOC(=O)C1=C(N)N(c2ccc(OC)cc2)C2=C(C(=O)CC(C)(C)C2)C1c1c(C)nn(-c2ccccc2)c1-n1ccnc1 (stereo unspecified) | 25% | 1000 µg/mL (≈ 1690 µM) | 100 µg/mL (≈ 169 µM) | 1000 µg/mL (≈ 1690 µM) | 250 µg/mL (≈ 422 µM) | 100 µg/mL (≈ 169 µM) | 20% | 200 µg/mL (≈ 337 µM) | 250 µg/mL (≈ 422 µM) | 1.49 µg/mL (≈ 2.51 µM) | 125 µg/mL (≈ 211 µM) |
| O=C(O)c1cn(C2CC2)c2cc(N3CCNCC3)c(F)cc2c1=O [CIPROFLOXACIN] |  |  |  |  |  |  |  | 10 µg/mL (≈ 30.2 µM) | 50 µg/mL (≈ 151 µM) |  | 100 µg/mL (≈ 302 µM) |
| CO[C@H]1/C=C/O[C@@]2(C)Oc3c(C)c(O)c4c(O)c(c(/C=N/N5CCN(C)CC5)c(O)c4c3C2=O)NC(=O)/C(C)=C\C=C\[C@H](C)[C@H](O)[C@@H](C)[C@@H](O)[C@@H](C)[C@H](OC(C)=O)[C@@H]1C [RIFAMPIN] | 98% |  |  |  |  |  | 98% |  |  |  |  |
